Experimental data taken from ChEMBL document CHEMBL1145116, “Imidazo[1,2-b]pyridazines, novel nucleus with potent and broad spectrum activity against human picornaviruses: design, synthesis, and biological evaluation” (J Med Chem, 2003).
Values after ≈ are worked out from the molar mass of the structure shown.

Key:
[1] = system: rhinovirus B14; assay: (§1) Cytopathic effect was evaluated against rhino virus usingCPE/XTT assay; format: functional, human rhinovirus14
Procedure, shortened: (§2)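 HeLa cells were seeded at 10 000 per well in medium 199 with 5% FBS and grown overnight at 37 °C. Surviving cells were read with XTT (0.4 mg/mL) plus PMS after 3-4 h at 37 °C. IC50 (CPE inhibition) and TC50 (versus a no-drug, no-virus control) came from the linear portion of the dose–response curves.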

[2] = system: rhinovirus B14; assay: (§3) Antiviral activity was evaluated against rhino virus using PRA assay; format: functional, organism-based, human rhinovirus14; conditions: Rhinovirus B
Procedure, shortened: (§4)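 Rhinovirus 14 was adsorbed for 1 h at room temperature onto confluent H-HeLa monolayers grown in medium 199 with 10% FBS. Cells were overlaid with agarose and growth medium (5% FBS) containing compound in DMSO (final DMSO 0.01%), then held at 37 °C under CO2 until plaques appeared in DMSO controls. Plates were formalin-fixed, crystal-violet stained and plaques counted, with duplicate wells averaged. IC50/IC90 were computed by Reed–Muench.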

[3] = system: Human rhinovirus sp.; assay: as §3; format: functional, organism-based, human rhinovirus14; procedure, shortened: as §4
[4] = system: Coxsackievirus A21; assay: Broad spectrum antiviral activity was evaluated against CA21C; format: functional, organism-based; conditions: Enterovirus C
[5] = system: Coxsackievirus A21; assay: Broad spectrum antiviral activity was evaluated against coxsackievirus A21 mouse muscle adapted (CA21M); format: functional, organism-based; conditions: Enterovirus C, Muscle tissue
[6] = system: Coxsackievirus B3; assay: Broad spectrum antiviral activity was evaluated against CB3; format: functional, organism-based, and coxsackievirus b3; conditions: Enterovirus B
[7] = system: Human rhinovirus 1A; assay: Broad spectrum antiviral activity was evaluated against HRV-1A; format: functional, organism-based, human rhinovirus1a
[8] = system: rhinovirus A2; assay: Broad spectrum antiviral activity was evaluated against HRV-2; format: functional, organism-based, human rhinovirus2; conditions: Rhinovirus A
[9] = system: Poliovirus 1; assay: Broad spectrum antiviral activity was evaluated against PV1; format: functional, organism-based; conditions: Enterovirus C
[10] = system: rhinovirus A16; assay: Broad spectrum antiviral activity was evaluated against HRV-16; format: functional, organism-based; conditions: Rhinovirus A
[11] = system: Human rhinovirus sp.; assay: as §1; format: functional, human rhinovirus14; procedure, shortened: as §2

SMILES | TC50 [1] [µg/mL] | IC50 [2] [µg/mL] | also measured
CNC(=O)/C=C(\c1ccc(C)cc1)c1ccc2nc(N)c(-c3ccc(F)cc3)n2n1 | >10 | 0.23 (≈ 0.573 µM) | 
Nc1nc2ccc(/C(=N/Nc3ccccc3)c3ccccc3)nn2c1-c1ccc(F)cc1 | >10 | > 10 | 
CNC(=O)/C=C(/c1ccccc1)c1ccc2nc(N)c(-c3ccc(F)cc3)n2n1 |  | > 10 | 
CNC(=O)/C=C(/c1ccc(C)cc1)c1ccc2nc(N)c(-c3ccc(F)cc3)n2n1 | >10 | > 10 | 
CCOC(=O)/C=C(\c1ccccc1)c1ccc2nc(N)c(-c3ccc(F)cc3)n2n1 |  | > 10 | 
CNC(=O)/C=C(\c1ccccc1)c1ccc2nc(N)c(-c3ccc(F)cc3)n2n1 | 4.06 (≈ 10.5 µM) | 0.11 (≈ 0.284 µM) | 
Nc1nc2ccc(C(=O)c3ccccc3)nn2c1-c1ccccc1 |  |  | IC50 [3]: 7.19 µg/mL (≈ 22.9 µM)
CNC(=O)/C=C(/c1ccc(OC)cc1)c1ccc2nc(N)c(-c3ccc(F)cc3)n2n1 | >10 | 4.2 (≈ 10.1 µM) | 
Nc1nc2ccc(/C(=N/O)c3ccccc3)nn2c1-c1ccccc1 | >10 | 0.04 (≈ 0.121 µM) | IC50 [4]: 0.04 µg/mL (≈ 0.121 µM); IC50 [5]: 0.02 µg/mL (≈ 0.0607 µM); IC50 [6]: 0.05 µg/mL (≈ 0.152 µM); IC50 [7]: 0.05 µg/mL (≈ 0.152 µM); IC50 [8]: 0.03 µg/mL (≈ 0.0911 µM); IC50 [9]: 0.04 µg/mL (≈ 0.121 µM); IC50 [10]: 0.06 µg/mL (≈ 0.182 µM)
CNC(=O)/C=C(\c1ccc(OC)cc1)c1ccc2nc(N)c(-c3ccc(F)cc3)n2n1 | >10 | 0.6 (≈ 1.44 µM) | 
Nc1nc2ccc(/C(=N/O)c3ccccc3)nn2c1-c1ccc(F)cc1 |  |  | TC50 [11]: >10 µg/mL; IC50 [3]: 0.05 µg/mL (≈ 0.144 µM)
CC(C)S(=O)(=O)n1c(N)nc2ccc(/C(=N/O)c3ccccc3)cc21 [ENVIROXIME] |  |  | IC50 [3]: 0.05 µg/mL (≈ 0.139 µM)
